Source: paper PMC5669264 (Journal of medicinal chemistry, 2017)
Entries after “also recorded” stand apart in the source; their conditions may differ. Like-named read-outs stand apart in the source and are kept apart here.

Key:
[1] = test system: formalin-induced nociceptive behavior; experiment: Formalin test; assay type: in vivo; settings: mice; for effect of the combination of 28 and 31 in formalin test: 28 1 mg/kg ip + 31 1 mg/kg ip
[2] = test system: formalin-induced nociceptive behavior; settings: cited from earlier work; for effect on second phase of formalin test in presence of A1AR antagonist 29: with 29 (DPCPX) 3 mg/kg ip
[3] = molecular target: T1, hA1AR (Homo sapiens, UniProt P30542); settings: cited from earlier work
T1 sequence (P30542 1-326): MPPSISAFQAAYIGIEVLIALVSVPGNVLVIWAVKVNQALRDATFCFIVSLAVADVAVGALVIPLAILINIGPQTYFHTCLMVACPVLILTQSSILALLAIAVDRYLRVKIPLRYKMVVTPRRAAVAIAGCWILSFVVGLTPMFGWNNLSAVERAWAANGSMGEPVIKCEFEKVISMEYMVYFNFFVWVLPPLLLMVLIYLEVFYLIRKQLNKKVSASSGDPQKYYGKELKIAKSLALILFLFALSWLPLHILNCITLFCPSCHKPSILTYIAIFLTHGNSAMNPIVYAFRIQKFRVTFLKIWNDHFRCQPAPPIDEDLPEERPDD

[4] = test system: mouse A1AR; settings: cited from earlier work
[5] = molecular target: T2, A2B ARs (Homo sapiens, UniProt P29275); experiment: Stimulation of adenylyl cyclase activity; assay type: biochemical
T2 sequence (P29275 1-332): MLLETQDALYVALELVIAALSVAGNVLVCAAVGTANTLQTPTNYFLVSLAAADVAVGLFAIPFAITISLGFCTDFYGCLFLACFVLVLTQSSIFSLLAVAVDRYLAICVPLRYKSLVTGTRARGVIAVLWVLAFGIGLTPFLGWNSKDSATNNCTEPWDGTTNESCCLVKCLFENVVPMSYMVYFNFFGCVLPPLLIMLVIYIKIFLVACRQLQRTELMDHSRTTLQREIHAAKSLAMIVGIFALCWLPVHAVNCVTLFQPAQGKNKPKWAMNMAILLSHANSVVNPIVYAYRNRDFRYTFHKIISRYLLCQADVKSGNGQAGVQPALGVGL
How it was run: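 Crude membranes came from CHO cells stably transfected with human A2B receptor, from a single high-speed spin. They were resuspended in 50 mM Tris/HCl, pH 7.4, and used immediately. Stimulation of adenylyl cyclase activity gave agonist EC50. […] Values are geometric means with 95% confidence intervals (n ≥ 3).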

[6] = molecular target: T2, A2B ARs; settings: hA2B; ref Petrelli et al.[7]; cited from earlier work
[7] = molecular target: hA2A receptor (Homo sapiens, UniProt P29274); settings: ref Petrelli et al.[7]; cited from earlier work
Chain of hA2A receptor (P29274 whole entry): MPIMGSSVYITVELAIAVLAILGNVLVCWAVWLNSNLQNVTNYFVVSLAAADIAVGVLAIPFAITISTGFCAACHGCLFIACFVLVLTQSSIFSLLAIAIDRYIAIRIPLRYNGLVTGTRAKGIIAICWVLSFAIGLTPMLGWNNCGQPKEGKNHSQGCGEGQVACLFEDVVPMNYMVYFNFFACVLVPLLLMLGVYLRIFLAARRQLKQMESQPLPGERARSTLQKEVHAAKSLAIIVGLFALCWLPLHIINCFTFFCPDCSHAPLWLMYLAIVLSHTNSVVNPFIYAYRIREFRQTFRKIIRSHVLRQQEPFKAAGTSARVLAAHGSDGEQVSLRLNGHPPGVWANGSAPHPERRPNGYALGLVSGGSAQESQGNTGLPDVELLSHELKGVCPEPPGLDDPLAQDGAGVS

For `O[C@@H]1[C@H](O)[C@@H](CCl)O[C@H]1n1cnc2c(NC3C[C@@H]4CC[C@@H]3C4)ncnc21` (mixture of isomers) [Compound 28, 5′-chloro-5′-deoxy-N^6-(±)-endo-norborn-2-yl)adenosine], the “effect of the combination of 28 and 31 in formalin test” value [1] is given as “showed greater effects when combined in reducing both the first and the second phases of formalin test”, the “effect on second phase of formalin-induced hyperalgesia” value ([2]; 1–2 mg/kg ip) is given as “inhibited the second phase of formalin-induced hyperalgesia in a dose-dependent manner” and the “effect on second phase of formalin test in presence of A1AR antagonist 29” value [2] is given as “blocked”. For the same compound, the “selectivity hA1AR vs hA3AR” value [3] was ~ 2600 fold and the “selectivity mouse A1AR vs A3AR” value [4] was ~ 10 000 fold.
In the case of `C[C@@]1(O)[C@H](O)[C@@H](CO)O[C@H]1n1cnc2c(NC3CCCC3)nc(Cl)nc21` [Compound 27, 2-chloro-2′-C-methyl-N^6-cyclopentyladenosine], the “effect on second phase of formalin-induced hyperalgesia” value ([2]; 2.5–5 mg/kg ip) is listed as “inhibited the second phase of formalin-induced hyperalgesia in a dose-dependent manner” and the “effect on second phase of formalin test in presence of A1AR antagonist 29” value [2] is listed as “blocked”.
In the case of `CCn1nnc([C@H]2O[C@@H](n3cnc4c(NCc5cccc(F)c5)ncnc43)C(O)C2O)n1` (stereo in doubt) [Compound 9, (2R,3R,4S,5R)-2-(2-Ethyl-2H-tetrazol-5-yl)-5-(6-((3-fluorobenzyl)amino)-9H-purin-9-yl)tetrahydrofuran-3,4-diol], the “functional behaviour at hA2B receptor” value [5] is reported as “partial A2BAR agonists”.
For `CCn1nnc([C@H]2O[C@@H](n3cnc4c(NC)nc(Cl)nc43)[C@H](O)[C@@H]2O)n1` [Compound 23], the “efficacy (pag, partial agonist % efficacy) A2B” value [6] is listed as 75%.
For `CCn1nnc([C@H]2O[C@@H](n3cnc4c(NCC5CC5)ncnc43)C(O)C2O)n1` (stereo in doubt) [Compound 3, (2R,3S,4R,5R)-2-(6-((Cyclopropylmethyl)amino)-9H-purin-9-yl)-5-(2-ethyl-2H-tetrazol-5-yl)tetrahydrofuran-3,4-diol], the “functional behaviour at hA2B receptor” value [5] was “partial A2BAR agonists”.
In the case of `CNC(=O)[C@H]1O[C@@H](n2cnc3c(NCc4cccc(I)c4)nc(Cl)nc32)[C@H](O)[C@@H]1O` [Compound 31, 2-chloro-N^6-(3-iodobenzyl)-5′-N-methylcarboxamidoadenosine], the “effect of the combination of 22 and 31 in formalin test” value ([1]; 22 0.3 mg/kg ip + 31 1 mg/kg ip, 10 min before formalin, P < 0.005) is reported as “completely erased the second phase and reduced the first phase of formalin-induced nociceptive behavior; also recorded: reduced completely the nocifensive behavior in both the first and the second phases of formalin test” and the “effect of the combination of 28 and 31 in formalin test” value [1] is reported as “showed greater effects when combined in reducing both the first and the second phases of formalin test”.
With `CCn1nnc([C@H]2O[C@@H](n3cnc4c(NC5CC5)ncnc43)C(O)C2O)n1` (stereo in doubt) [Compound 1, (2R,3S,4R,5R)-2-(6-(Cyclopropylamino)-9H-purin-9-yl)-5-(2-ethyl-2H-tetrazol-5-yl)tetrahydrofuran-3,4-diol] the “functional behaviour at hA2B receptor” value [5] was “partial A2BAR agonists”.
In the case of `CCn1nnc([C@H]2O[C@@H](n3cnc4c(NCc5cccc(Cl)c5)ncnc43)C(O)C2O)n1` (stereo in doubt) [Compound 11, (2R,3S,4R,5R)-2-(6-((3-Chlorobenzyl)amino)-9H-purin-9-yl)-5-(2-ethyl-2H-tetrazol-5-yl)tetrahydrofuran-3,4-diol], the “effect on formalin-induced nociceptive behavior” value ([1]; 0.5–1.0 mg/kg ip, 10 min before formalin, P < 0.005) is reported as “reduced the late nociceptive behavior induced by formalin in a dose-dependent manner”.
In the case of `CCn1nnc([C@H]2O[C@@H](n3cnc4c(NCc5cccc(I)c5)nc(Cl)nc43)[C@H](O)[C@@H]2O)n1` [Compound 26], the “effect on formalin-induced nociceptive behavior” value ([1]; highest dose tested 1 mg/kg ip, 10 min before formalin) is listed as “inactive”, the “efficacy (pag, partial agonist % efficacy) A2A” value [7] is listed as 75% and the “efficacy (pag, partial agonist % efficacy) A2B” value [6] is listed as 76%.
